Measurements reported in ChEMBL document CHEMBL1140196, “Synthesis and biological activities of some new fluorinated coumarins and 1-aza coumarins” (Eur J Med Chem, 2008).

Columns and labels:
Mus musculus = test: Analgesic activity in albino mouse assessed as inhibition of acetic acid-induced writhing at 10 mg/kg, po; assay type: functional
Method in brief: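 Acetic acid writhing test: 0.6% acetic acid at 0.1 ml/10 g given intraperitoneally to albino mice of both sexes (18–22 g). Compounds given orally at 10 mg/kg as a suspension in 5% carboxymethyl cellulose. Indomethacin 10 mg/kg was the reference under the same conditions.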

Rattus norvegicus [1] = test: Antiinflammatory activity in Wistar rat assessed as inhibition of formalin-induced paw oedema volume at 100 mg/kg, po administered 30 mins before formalin challenge after 1 hr relative to control; assay type: functional
Method in brief: (§1)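 Oral dosing at 100 mg/kg as a 2% CMC suspension, 30 min before injecting 3.5% formalin into the paw. Groups of six Wistar rats of either sex. Paw volume read by mercury-displacement plethysmograph at 0 h (right after formalin) and at 1, 2, 3, 4 and 5 h. Percent inhibition versus plain 2% CMC controls; SEM reported.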

[2] = Acute toxicity in ip dosed albino mouse after 24 hrs; assay type: organism-based; details: in vivo
Method in brief: (§2)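 Groups of six albino mice (20–25 g), fasted overnight, dosed once orally or intraperitoneally at 100 to 1000 mg kg^-1 body weight. Observed for 24 h for mortality and signs of acute toxicity (altered motor activity, tremors, convulsion, sedation, lacrimation). LD50 cut-off set at the highest dose tested, 1000 mg kg^-1.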

Rattus norvegicus [3] = test: Antiinflammatory activity in Wistar rat assessed as inhibition of formalin-induced paw oedema volume at 100 mg/kg, po administered 30 mins before formalin challenge after 2 hrs relative to control; assay type: functional; method in brief: as §1
Rattus norvegicus [4] = test: Antiinflammatory activity in Wistar rat assessed as inhibition of formalin-induced paw oedema volume at 100 mg/kg, po administered 30 mins before formalin challenge after 3 hrs relative to control; assay type: functional; method in brief: as §1
[5] = Acute toxicity in po dosed albino mouse after 24 hrs; assay type: organism-based; details: in vivo; method in brief: as §2
Rattus norvegicus [6] = test: Antiinflammatory activity in Wistar rat assessed as inhibition of formalin-induced paw oedema volume at 100 mg/kg, po administered 30 mins before formalin challenge after 5 hrs relative to control; assay type: functional; method in brief: as §1
Rattus norvegicus [7] = test: Gastrointestinal toxicity in Wistar rat assessed as ulcerogenic effect at 400 mg/kg, po administered twice at 2 hrs interval after 4 hrs; assay type: organism-based; design: dose 400 mg/kg, route oral; details: in vivo
Method in brief: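 Male Wistar rats fasted 36 h, then given 400 mg/kg orally twice, 2 h apart. Animals killed 4 h later and the stomach examined for lesions; ulcer index recorded.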

Rattus norvegicus [8] = test: Antiinflammatory activity in Wistar rat assessed as inhibition of formalin-induced paw oedema volume at 100 mg/kg, po administered 30 mins before formalin challenge after 4 hrs relative to control; assay type: functional; method in brief: as §1
Escherichia coli [9] = test: Antibacterial activity against Escherichia coli at 50 ug/mL after 48 hrs by cup-plate method; assay type: functional
Aspergillus niger [10] = test: Antifungal activity against Aspergillus niger at 25 ug/mL after 48 hrs by cup-plate method; assay type: functional; details: for zone of inhibition at 25 µg/mL: read-out: IZ
Escherichia coli [11] = test: Antibacterial activity against Escherichia coli at 100 ug/mL after 48 hrs by cup-plate method; assay type: functional
Aspergillus niger [12] = test: Antifungal activity against Aspergillus niger at 100 ug/mL after 48 hrs by cup-plate method; assay type: functional
Aspergillus niger [13] = test: Antifungal activity against Aspergillus niger at 50 ug/mL after 48 hrs by cup-plate method; assay type: functional
Escherichia coli [14] = test: Antibacterial activity against Escherichia coli at 25 ug/mL after 48 hrs by cup-plate method; assay type: functional; details: for zone of inhibition at 25 µg/mL: read-out: IZ
Bacillus [15] = test: Antibacterial activity against […] at 100 ug/mL after 48 hrs by cup-plate method; assay type: functional
Macrophomina phaseolina [16] = test: Antifungal activity against Rhizoctonia bataticola at 50 ug/mL after 48 hrs by cup-plate method; assay type: functional
Macrophomina phaseolina [17] = test: Antifungal activity against Rhizoctonia bataticola at 25 ug/mL after 48 hrs by cup-plate method; assay type: functional
Bacillus [18] = test: Antibacterial activity against […] at 25 ug/mL after 48 hrs by cup-plate method; assay type: functional; details: for zone of inhibition at 25 µg/mL: read-out: IZ
Bacillus [19] = test: Antibacterial activity against […] at 50 ug/mL after 48 hrs by cup-plate method; assay type: functional
Macrophomina phaseolina [20] = test: Antifungal activity against Rhizoctonia bataticola at 100 ug/mL after 48 hrs by cup-plate method; assay type: functional

SMILES | inhibition in vivo at 10 mg/kg (Mus musculus) [%] | inhibition in vivo at 100 mg/kg (Rattus norvegicus [1]) [%] | LD50 at 24 h [2] [mg/kg] | inhibition in vivo at 100 mg/kg (Rattus norvegicus [3]) [%] | inhibition in vivo at 100 mg/kg (Rattus norvegicus [4]) [%] | LD50 at 24 h [5] [mg/kg] | inhibition in vivo at 100 mg/kg (Rattus norvegicus [6]) [%] | UI (Rattus norvegicus [7]) | inhibition in vivo at 100 mg/kg (Rattus norvegicus [8]) [%] | inhibition at 50 µg/mL (Escherichia coli [9]) [%] | inhibition at 25 µg/mL (Aspergillus niger [10]) [%] | zone of inhibition at 25 µg/mL (Aspergillus niger [10]) [mm] | inhibition at 100 µg/mL (Escherichia coli [11]) [%] | inhibition at 100 µg/mL (Aspergillus niger [12]) [%] | inhibition at 50 µg/mL (Aspergillus niger [13]) [%] | inhibition at 25 µg/mL (Escherichia coli [14]) [%] | zone of inhibition at 25 µg/mL (Escherichia coli [14]) [mm] | inhibition at 100 µg/mL (Bacillus [15]) [%] | inhibition at 50 µg/mL (Macrophomina phaseolina [16]) [%] | inhibition at 25 µg/mL (Macrophomina phaseolina [17]) [%] | also measured
Cc1ccc2oc(=O)cc(COc3ccc(F)cc3)c2c1 | 72.7 | 40 | > 700 | 36 | 48 | > 1000 | 76 | 57.29 | 64 | – | – | – | – | – | – | – | – | – | – | – | –
O=c1cc(CNc2ccc(F)cc2)c2cc(Cl)ccc2[nH]1 | 7.99 | 9 | > 700 | 12 | 46 | > 1000 | 77 | 58.57 | 59 | 50 | 35 | 70 | 70 | 77 | 47 | 26 | 60 | 76 | 56 | 44 | inhibition at 25 µg/mL (Bacillus [18]): 22%; zone of inhibition at 25 µg/mL (Bacillus [18]): 52 mm; inhibition at 50 µg/mL (Bacillus [19]): 41%; inhibition at 100 µg/mL (Macrophomina phaseolina [20]): 75%
O=c1cc(COc2ccc(F)cc2)c2ccc(Cl)cc2[nH]1 | 61.3 | 24 | > 800 | 24 | 54 | > 1000 | 78 | 67.5 | 66 | 56 | 34 | 68 | 78 | 79 | 47 | 34 | 72 | 76 | 72 | 55 | inhibition at 25 µg/mL (Bacillus [18]): 22%; zone of inhibition at 25 µg/mL (Bacillus [18]): 52 mm; inhibition at 50 µg/mL (Bacillus [19]): 40%; inhibition at 100 µg/mL (Macrophomina phaseolina [20]): 86%
O=c1cc(COc2ccc(F)cc2)c2ccccc2[nH]1 | 15.8 | 35 | > 800 | 23 | 52 | > 1000 | 77 | 60.71 | 63 | – | – | – | – | – | – | – | – | – | – | – | –
Cc1cccc2c(CNc3ccc(F)cc3)cc(=O)[nH]c12 | 67 | 23 | > 700 | 28 | 6 | > 1000 | 85 | 55.35 | 73 | – | – | – | – | – | – | – | – | – | – | – | –
O=c1cc(COc2ccc(F)cc2)c2ccc3ccccc3c2o1 | 23.2 | 46 | > 800 | 30 | 45 | > 1000 | 75 | 61.8 | 66 | – | – | – | – | – | – | – | – | – | – | – | –
